Experimental data taken from ChEMBL document CHEMBL1129649, “A novel series of (phenoxyalkyl)imidazoles as potent H3-receptor histamine antagonists” (J Med Chem, 1996).

Tests used:
[1] = system: Mus musculus; experiment: In vivo evaluation for effect on brain tele-methylhistamine levels in mice; type: functional
Method in brief: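 Male Swiss mice (18-22 g, groups of at least six) fasted 24 h, then dosed orally as salt suspended in 1% methylcellulose (doses as free base, starting at 10 mg/kg). Cerebral cortex taken 90 min later, homogenized in ice-cold 0.4 M perchloric acid; tele-methylhistamine measured by radioimmunoassay. ED50 calculated relative to maximal level produced by 10 mg/kg thioperamide.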

[2] = target: Histamine H3 receptor (Rattus norvegicus, UniProt Q9QYN8); experiment: Rat Histamine H3 receptor antagonism determined by [K+] - evoked depolarization-induced release of [3H]histamine from rat cerebral cortex synaptosomes; type: functional, subcellular, Brain
Histamine H3 receptor, sequence (Q9QYN8 whole entry): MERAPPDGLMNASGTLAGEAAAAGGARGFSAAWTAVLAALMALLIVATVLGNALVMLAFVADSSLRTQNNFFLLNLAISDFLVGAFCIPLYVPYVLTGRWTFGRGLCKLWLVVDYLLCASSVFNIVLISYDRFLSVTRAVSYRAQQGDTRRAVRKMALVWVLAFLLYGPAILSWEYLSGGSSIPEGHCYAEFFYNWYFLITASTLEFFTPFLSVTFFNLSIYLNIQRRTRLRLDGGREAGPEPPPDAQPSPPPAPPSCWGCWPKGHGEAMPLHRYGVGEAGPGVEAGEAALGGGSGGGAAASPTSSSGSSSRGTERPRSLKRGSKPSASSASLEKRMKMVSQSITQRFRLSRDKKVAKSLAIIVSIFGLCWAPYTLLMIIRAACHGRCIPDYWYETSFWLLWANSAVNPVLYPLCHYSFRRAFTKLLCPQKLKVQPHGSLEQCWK

SMILES | Ki [2] [nM] | ED50 [1] [mg/kg]
O=[N+]([O-])c1ccc(OCCc2c[nH]cn2)cc1 |  | 0.66
O=[N+]([O-])c1ccc(CSCc2c[nH]cn2)cc1 |  | > 10
Cc1ccc(OCCc2c[nH]cn2)cc1 |  | 2.3
CC(=O)c1ccc(OCCc2c[nH]cn2)cc1 |  | 3.2
COC(=O)c1ccc(OCCc2c[nH]cn2)cc1 | 5.1 | > 3
N#Cc1ccccc1OCCc1c[nH]cn1 |  | > 10
O=[N+]([O-])c1ccc(NCCc2c[nH]cn2)cc1 |  | 10.7
CCOC(=O)c1ccc(OCCc2c[nH]cn2)cc1 | 6 | > 10
N#Cc1ccc(OCCc2c[nH]cn2)cc1 |  | 1.2
CCCc1ccc(OCCc2c[nH]cn2)cc1 |  | 1.6
FC(F)(F)c1ccc(OCCCc2c[nH]cn2)cc1 |  | 0.6
S=C(NC1CCCCC1)N1CCC(c2cnc[nH]2)CC1 [THIOPERAMIDE] |  | 1
N#Cc1ccc(OCCCc2c[nH]cn2)cc1 |  | 0.54
c1ccc2cc(OCCc3c[nH]cn3)ccc2c1 |  | 1.5
O=[N+]([O-])c1ccc(SCCc2c[nH]cn2)nc1 |  | 2.6

More lines, main results first:

Ki [2] [nM] | SMILES | ED50 [1] [mg/kg]
38 | COc1ccc(OCCc2cnc[nH]2)cc1 | 2.9
29 | O=[N+]([O-])c1ccc(NCCc2c[nH]cn2)nc1 | 
54 | O=C(c1ccccc1)c1ccc(OCCc2c[nH]cn2)cc1 | 2.6
24 | Brc1ccc(OCCc2c[nH]cn2)cc1 | 2.9
12 | O=[N+]([O-])c1cccc(OCCc2c[nH]cn2)c1 | 0.9
80 | CCc1ccc(OCCc2cnc[nH]2)cc1 | > 10
> 500 | Fc1c(F)c(F)c(OCCc2c[nH]cn2)c(F)c1F | 10
3.7 | CCC(=O)c1ccc(OCCc2cnc[nH]2)cc1 | 0.95
137 | c1ccc2c(OCCc3c[nH]cn3)cccc2c1 | 3.4
338 | O=C(c1ccc(OCCc2cnc[nH]2)cc1)N1CCCCC1 | > 10
68 | FC(F)(F)c1ccc(OCCc2cnc[nH]2)cc1 | > 10
39 | N#Cc1cccc(OCCc2c[nH]cn2)c1 | 2.9
21 | Clc1ccc(OCCc2c[nH]cn2)cc1 | 0.78
11 | Fc1ccc(OCCCc2cnc[nH]2)cc1 | 4.9
9 | O=[N+]([O-])c1ccc(SCCc2c[nH]cn2)cc1 | 2.7
> 500 | Clc1cc(Cl)cc(OCCc2c[nH]cn2)c1 | > 10
